Biological target: Sodium-dependent dopamine transporter (Rattus norvegicus, UniProt P23977)
Sequence (P23977 whole entry): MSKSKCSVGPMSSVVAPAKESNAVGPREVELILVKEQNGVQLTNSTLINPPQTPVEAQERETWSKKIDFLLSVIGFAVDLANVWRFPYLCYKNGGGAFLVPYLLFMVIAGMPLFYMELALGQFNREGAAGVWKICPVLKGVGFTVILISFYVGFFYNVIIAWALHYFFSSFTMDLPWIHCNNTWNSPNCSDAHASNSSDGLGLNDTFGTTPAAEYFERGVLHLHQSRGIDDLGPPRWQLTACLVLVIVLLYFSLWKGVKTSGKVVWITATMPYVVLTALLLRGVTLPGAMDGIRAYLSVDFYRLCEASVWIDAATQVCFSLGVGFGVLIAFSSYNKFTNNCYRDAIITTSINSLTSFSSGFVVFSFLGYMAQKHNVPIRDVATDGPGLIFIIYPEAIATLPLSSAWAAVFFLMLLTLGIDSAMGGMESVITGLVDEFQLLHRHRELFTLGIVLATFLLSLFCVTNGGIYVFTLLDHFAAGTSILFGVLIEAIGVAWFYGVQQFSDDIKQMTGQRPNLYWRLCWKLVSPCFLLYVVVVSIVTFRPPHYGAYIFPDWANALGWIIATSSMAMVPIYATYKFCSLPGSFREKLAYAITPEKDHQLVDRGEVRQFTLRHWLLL

Row | Structure (SMILES) | Ki
1 | COc1ccc2c(c1)CN(C)CC2c1ccc(Cl)c(Cl)c1 (stereo not given) [DICLOFENSINE] | 7.08 nM
2 | COC(=O)[C@@H]1C2CC[C@H](C[C@@H]1c1ccccc1)N2C | 87.1 nM
3 | COC(=O)/C=C/[C@@H]1C2CCC(C[C@@H]1c1ccccc1)N2C (stereo not given in full) | 21.9 nM
4 | C[C@@H]1CN(CCCn2c3ccccc3c3ccccc32)C[C@H](C)N1 [RIMCAZOLE] | 105 nM
5 | COc1ccccc1OC(CCN)c1ccccc1 (stereo not given) | 562 nM
6 | CN1C2CCC1[C@@H](CCC(=O)c1ccccc1)[C@@H](c1ccccc1)C2 (stereo not given in full) | 28.2 nM
7 | O=C(OCCN1CCOCC1)C1(c2ccccc2)CCCCC1 | 5370 nM
8 | CN1C2CCC1[C@@H](CCCc1ccccc1)[C@@H](c1ccccc1)C2 (stereo not given in full) | 16.2 nM
9 | CN1C2CCC1[C@@H](/C=C/CO)[C@@H](c1ccccc1)C2 (stereo not given in full) | 16.2 nM
10 | COC(=O)C1C2CC[C@H](C[C@@H]1c1ccc(Cl)cc1)N2C (stereo not given in full) | 2 nM
11 | CCCN1CCCC(c2ccc(O)cc2)C1 (stereo not given) | 562 nM
12 | CC(=O)[C@@H]1C2CCC(C[C@@H]1OC(=O)c1ccccc1)N2C (stereo not given in full) | 191 nM
13 | CN1[C@@H]2CC[C@H]1C[C@@H](OC(c1ccccc1)c1ccccc1N)C2 (stereo not given in full) [AMINOBENZTROPINE] | 1860 nM
14 | CC(C)OC(=O)[C@@H]1C2CC[C@H](C[C@@H]1c1ccc(I)cc1)N2C | 3.98 nM
15 | CC[C@H]1CC2[C@@H](CC(=O)OC)[C@@H](Cc3ccccc3)CC1N2C (stereo not given in full) | 309 nM
16 | CC(NC(C)(C)C)C(=O)c1cccc(Cl)c1 (stereo not given) [BUPROPION] | 372 nM
17 | CCC[C@H]1CC2[C@@H](CC(=O)OC)[C@@H](Cc3ccccc3)CC1N2C (stereo not given in full) | 4170 nM

Row | Structure (SMILES) | Ki
18 | CN(C)C/C=C(\c1cccnc1)c1cccc(Br)c1 | 11200 nM
19 | CN1[C@@H]2CC[C@H]1C[C@@H](OC(c1ccccc1)c1cccc(C(F)(F)F)c1)C2 (stereo not given in full) | 191 nM
20 | COC(=O)[C@@H]1C2CC[C@H](C[C@@H]1c1ccc(C)cc1)N2C | 5.01 nM
21 | COC(=O)[C@@H]1C2CC[C@H](C[C@@H]1c1ccc(I)cc1)N2C | 2.09 nM
22 | CCC(=O)[C@@H]1C2CCC(C[C@@H]1OC(=O)c1ccccc1)N2C (stereo not given in full) | 309 nM
23 | CCCC[C@H]1CC2[C@@H](CC(=O)OC)[C@@H](Cc3ccccc3)CC1N2C (stereo not given in full) | 8510 nM
24 | COC(=O)/C=C/CC[C@@H]1C2CCC(C[C@@H]1c1ccccc1)N2C (stereo not given in full) | 20 nM
25 | COc1ccc(C(O[C@H]2C[C@H]3CC[C@@H](C2)N3C)c2ccccc2)cc1 (stereo not given in full) | 79.4 nM
26 | CN1[C@@H]2CC[C@H]1C[C@@H](OC(c1ccccc1)c1ccc(Cl)c(Cl)c1)C2 (stereo not given in full) | 21.4 nM
27 | COC(=O)CCCC[C@@H]1C2CCC(C[C@@H]1c1ccccc1)N2C (stereo not given in full) | 30.2 nM
28 | CN1C2CCC1[C@@H](CCCO)[C@@H](c1ccccc1)C2 (stereo not given in full) | 11 nM
29 | NC12CCC(c3ccccc3)(CC1)CC2 | 83.2 nM
30 | COC(=O)C[C@@H]1C2C[C@H](C)C(C[C@@H]1Cc1ccccc1)N2C (stereo not given in full) | 214 nM
31 | COC(=O)CC[C@@H]1C2CCC(C[C@@H]1c1ccccc1)N2C (stereo not given in full) | 22.9 nM
32 | c1ccc2sc(C3(N4CCCCC4)CCCCC3)cc2c1 | 10 nM
33 | COC(=O)C[C@@H]1C2C[C@H](Cc3ccccc3)C(C[C@@H]1Cc1ccccc1)N2C (stereo not given in full) | 3090 nM
34 | COC(=O)CC(c1ccccc1)C1CCCCN1 (stereo not given) | 186 nM

Biological target: Sodium-dependent dopamine transporter (Rattus norvegicus) (UniProt P23977)
Test: Binding affinity to Dopamine transporter (DAT) using [3H]WIN-35428 at 1 uM
In short: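 Rat striatal membranes (male Sprague-Dawley, 200-225 g) in modified Krebs-HEPES buffer, pH 7.4. Each tube held 2.5 mg tissue (original wet weight) and 1.5 nM [3H]WIN 35,428. Membranes were preincubated 5 min with or without 1 μM test compound, in triplicate, then incubated 60 min on ice. Nonspecific binding was taken with 0.1 mM cocaine·HCl. Filtration through BSA-presoaked GF/B filters, scintillation counting.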

Sodium-dependent dopamine transporter (Rattus norvegicus), sequence (P23977 whole entry): as above

Row | Structure (SMILES) | Specific binding
35 | CC(CN1CCCC1)OC(=O)C(c1ccccc1)C1C=CCC1 (stereo not given) | 49.7%
36 | c1ccc(C(CN2CCCCC2)OCc2cccs2)cc1 (stereo not given) | 42.1%
37 | CN1CCC(OC(c2ccccc2)c2ccc(Cl)cc2)C1 (stereo not given) | 8.43%
38 | CC(C(OC(=O)C1c2ccccc2-c2ccccc21)c1ccccc1)N(C)C (stereo not given) | 19%
39 | COc1cc(NCCN(CC(C)C)CC(C)C)c2ncccc2c1 | 81.6%
40 | CCCCN(CCCC)CCC(=O)c1cc(-c2ccccc2)oc1-c1ccccc1 | 93.4%
41 | c1ccc2c(CN3CCOCC3)c[nH]c2c1 | 88.1%
42 | CCOC(=O)N1CCN(Cc2c[nH]c3ccccc23)CC1 | 88.5%
43 | Clc1ccc(C2NCCNCc3ccccc32)cc1 (stereo not given) | 54.3%
44 | O=C1N2CCNc3ccccc3C(c3ccccc3)N1CC2 (stereo not given) | 55.8%
45 | O=C1c2ccccc2CC1CN1CCCCC1 (stereo not given) | 89.9%
